Assay results as given in PMC2947312 (Neuron, 2010).

Key:
[1] = tested on: Aβ peptide variants from CHO-APPswe cells; assay: SELDI-TOF MS of Aβ peptide variants in CHO-APPswe conditioned medium; format: cell-based, Chinese hamster; details: 1 μM
Procedure, shortened: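 CHO-APPswe cells were treated with vehicle, reference γ-secretase inhibitor (1 µM) or test compound (1 µM). Conditioned medium was immunoprecipitated with anti-Aβ17-24 mAb 4G8. Ciphergen chips were prepared from the medium and analysed by SELDI-TOF mass spectrometry to profile Aβ peptide variants.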

[2] = tested on: Aβ42, Aβ40 and Aβtotal produced by CHO-APPswe cells; assay: CHO-APPswe cell-based Aβ assay; parameters: species or system Chinese hamster
Procedure, shortened: (§1)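 Stable lines: CHO-APPswe is CHO transfected with human APP695 carrying the Swedish double mutation (670/671 K/M to N/L). SH-SY5Y-APP is human neuroblastoma SH-SY5Y transfected with wild-type human APP751. Secreted Aβ40, Aβ42 and Aβtotal were measured in conditioned medium by mAb-specific sandwich ELISAs. Cytotoxicity was checked by Alamar Blue at the same compound concentrations, up to a maximum of 30 μM.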

[3] = tested on: Aβ42, Aβ40 and Aβtotal produced by SH-SY5Y-APP cells; assay: SH-SY5Y-APP cell-based Aβ assay; parameters: species or system human
Procedure, shortened: as §1

[4] = tested on: Aβ peptides secreted from Tg 2576 primary mixed brain cultures; assay: Aβ peptides in Tg 2576 mixed brain cultures; format: cell-based, mouse; details: Tg 2576 MBCs
Procedure, shortened: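 Neuronal cultures came from E17 Tg 2576 embryo brains, grown 6 days, then treated 18 h in triplicate wells at 10 concentrations in 3-fold dilution steps. Vehicle (PEG-400:H2O 80:20 v/v) was the negative control and BMS-299897 the positive control. Aβ38 was read by Meso Scale assay; Aβ40, Aβ42 and Aβtotal by mAb sandwich ELISA. Variants were resolved by anti-Aβ immunoprecipitation, tris-glycine gel electrophoresis and immunoblotting.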

[5] = tested on: γ-secretase-mediated ε-site processing of Notch (NΔE); assay: NICD formation in HEK-APP-NΔE_7-4 cells; format: cell-based, human; details: NΔE Notch/APP co-transfected cell line; DAPT 1 μM
Procedure, shortened: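 HEK293 cells doubly transfected with APP and Notch NΔE were treated overnight with test compound, 1 μM DAPT, or 0.2% v/v DMSO vehicle. Conditioned medium was collected, cell lysates were prepared, and anti-NICD immunoblots were run with GAPDH as a control. NICD was quantified by laser scanning densitometry against a half-volume vehicle sample.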

[6] = tested on: γ-secretase (AICD, Aβ42 and Aβ40 formation from APP-CTFs); assay: Cell-free assay of AICD and Aβ formation, CHO-APPswe membranes; format: biochemical, Chinese hamster; details: DAPT 1 μM, Compound 3 over a broad range of concentrations
Procedure, shortened: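 CHO-APPswe membrane preparations were incubated cell-free with vehicle (0.2% DMSO), 1 μM DAPT, or a range of test compound concentrations. AICD (ε-site) and Aβ42/Aβ40 (γ-site) formation were measured in parallel from the same preparations, semi-quantitatively. Data are mean ± SEM, n ≥ 3.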

Row | SMILES | effect on Aβ peptide variants (SELDI-TOF MS) [1] | effect on Aβ42, Aβ40 and Aβtotal peptide levels [2] | effect on Aβ42, Aβ40 and Aβtotal peptide levels [3] | effect on Aβ42, Aβ40, Aβ38 and Aβtotal (Meso Scale ELISAs) ([4]; 18 h) | effect on Aβ peptide variants (IP/immunoblot) ([4]; BMS-299897 1 μM) | effect on NICD formation [5] | effect on AICD formation [6]
1 | C[C@H](c1ccc(F)cc1CCCC(=O)O)N(c1cc(F)ccc1F)S(=O)(=O)c1ccc(Cl)cc1 [BMS-299897] | reduced the levels of all Aβ peptide variants to baseline levels | equivalently inhibited Aβ42, Aβ40 and Aβtotal peptide production | equivalently inhibited Aβ42, Aβ40 and Aβtotal peptide production | dose-dependent decrease in Aβ42, Aβ40, Aβ38 and Aβtotal levels | reduced the levels of all Aβ variants (Aβ37, Aβ38, Aβ40 and Aβ42) to undetectable levels |  | 
2 | C[C@H](NC(=O)Cc1cc(F)cc(F)c1)C(=O)N[C@H](C(=O)OC(C)(C)C)c1ccccc1 [DAPT, N-[N-(3,5-difluorophenacetyl)-L-alanyl]-S-phenylglycine t-butyl ester] |  |  |  |  |  | prevented NICD production entirely | totally inhibited
